The values that follow come from ChEMBL document CHEMBL3400073, “Design, synthesis and biological evaluation of new hybrid anticonvulsants derived from N-benzyl-2-(2,5-dioxopyrrolidin-1-yl)propanamide and 2-(2,5-dioxopyrrolidin-1-yl)butanamide derivatives” (Bioorg Med Chem, 2015).

For series [1], the system named is Mus musculus. The experiment in a line: Neurological toxicity in Albino Swiss CD1 mouse at 100 mg/kg, ip after 0.5 hrs by rotarod test. The series is classed as organism-based. Also noted: dose 100 mg/kg, route intraperitoneal. The note with it: in vivo. An outline of the steps:
(§1)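 Mice were trained on a 2 cm rod for 3 min, with unlimited trials, at least 24 h before testing. Each was then dosed ip at 100 mg/kg and tested at 10 rpm 0.5 h or 2 h later, in groups of 4. Failure to stay on the rod for at least 1 min indicated neurotoxicity.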
(The rotarod test checks motor coordination on a turning rod.)

In series [2] the test system is Mus musculus. As to the kind of experiment: Anticonvulsant activity in intraperitoneally dosed Albino Swiss CD1 mouse assessed as time to peak effect by maximal electroshock test. The series is classed as functional. A general note: The maximal electroshock test induces tonic seizures with an electrical stimulus.
The test system of series [3] is Mus musculus. As to the kind of experiment: Ratio of protective index for […] acid to protective index for compound in intraperitoneally dosed Albino Swiss CD1 mouse.
The nature of series [4]: Neurological toxicity in intraperitoneally dosed Albino Swiss CD1 mouse by rotarod test. The series is classed as organism-based. The note with it: in vivo, ip. Put shortly:
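Mice trained on the rotarod were given various ip doses, four groups in all, and tested at 10 rpm. Failure to stay on the rod for at least 1 min indicated neurotoxicity.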

Series [5] has as its system Mus musculus. The experiment in a line: Anticonvulsant activity in intraperitoneally dosed Albino Swiss CD1 mouse by subcutaneous pentylenetetrazole test. Type of series: functional. An outline of the steps:
(§2)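 Male CD-1 mice were dosed ip (0.1 mL/10 g, methylcellulose vehicle), at least four dose groups of 6 mice each. Protection in MES meant no hindlimb tonic extension after a 25 mA, 50 Hz, 0.2 s ear-electrode shock. Protection in scPTZ meant no clonus over 30 min.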

The test system of series [6] is Mus musculus. As to the kind of experiment: Protective index, ratio of neurotoxic TD50 in Albino Swiss CD1 mouse by rotarod test to anticonvulsant ED50 in Albino Swiss CD1 mouse by subcutaneous pentylenetetrazole test. An outline of the steps:
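The protective index is the rotarod TD50 divided by the MES or scPTZ ED50. Each value came from ip dosing in male CD-1 mice with probit analysis, and the reference drugs were tested under the same conditions.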

Series [7] deals with Mus musculus. The experiment in a line: Anticonvulsant activity in Albino Swiss CD1 mouse at 100 mg/kg, ip after 2 hrs by maximal electroshock test. Also noted: dose 100 mg/kg. The series is classed as functional, organism-based. An outline of the steps: (§3)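 Male CD-1 mice, 16–26 g, in groups of 4, each mouse used once, were given 100 mg/kg ip (0.1 mL/10 g, methylcellulose vehicle). MES used 25 mA, 500 V, 50 Hz delivered by ear electrodes for 0.2 s, and absence of hindlimb tonic extension counted as protection. In scPTZ, mice without clonic convulsions over 30 min of observation counted as protected. Both tests were run 0.5 h or 2 h after dosing.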

Series [8] relates to Mus musculus. As to the kind of experiment: Neurological toxicity in Albino Swiss CD1 mouse at 100 mg/kg, ip after 2 hrs by rotarod test. Type of series: organism-based. Also noted: dose 100 mg/kg, route intraperitoneal. The note with it: in vivo. An outline of the steps:
as §1

Series [9] has as its system Mus musculus. As to the kind of experiment: Anticonvulsant activity in Albino Swiss CD1 mouse at 100 mg/kg, ip after 2 hrs by subcutaneous pentylenetetrazole test. Also noted: dose 100 mg/kg. The series is classed as functional, organism-based. Put shortly: as §3
Series [10] relates to Mus musculus. The experiment in a line: Anticonvulsant activity in intraperitoneally dosed Albino Swiss CD1 mouse after 0.5 hrs by subcutaneous pentylenetetrazole test. The series is classed as functional. An outline of the steps:
as §2

Series [11] has as its system Mus musculus. As to the kind of experiment: Anticonvulsant activity in Albino Swiss CD1 mouse at 100 mg/kg, ip after 0.5 hrs by maximal electroshock test. Type of series: functional, organism-based. Set-up: dose 100 mg/kg. Put shortly: as §3
Series [12] has as its system Mus musculus. The experiment in a line: Anticonvulsant activity in intraperitoneally dosed Albino Swiss CD1 mouse assessed as time to peak effect after 2 hrs by subcutaneous pentylenetetrazole test. Type of series: functional.
For series [13], the system named is Mus musculus. As to the kind of experiment: Potency index, ratio of ED50 for […] acid to ED50 for compound in intraperitoneally dosed Albino Swiss CD1 mouse by subcutaneous pentylenetetrazole test. The series is classed as functional.
Series [14] concerns Mus musculus. As to the kind of experiment: Anticonvulsant activity in intraperitoneally dosed Albino Swiss CD1 mouse after 0.5 hrs by maximal electroshock test. The series is classed as functional. An outline of the steps:
as §2

Another series relates to HEK293. The experiment in a line: Antiproliferative activity against HEK293 cells at 0.01 to 250 uM after 48 hrs by formazan based EZ4U assay. The series is classed as cell-based. The note with it: human, hek293, 48 h. An outline of the steps:
(§4)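 HEK-293 cells (1.5 × 10^4/well) and IMR-32 cells (2 × 10^4/well) were grown in DMEM with 10% FBS for 24 h to 60% confluence. Compound was diluted from a 25 mM DMSO stock to 0.01–250 µM final, with DMSO at or below 1%, and incubated 48 h at 37 °C in 5% CO2. EZ4U reagent was added for 5 h, then absorbance was read at 492 nm.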

Series [15] in a line: Cytotoxic activity against human IMR32 cells at 0.01 to 250 uM after 48 hrs by formazan based EZ4U assay. Type of series: cell-based. The note with it: imr-32, 48 h. Put shortly: as §4
For series [16], the system named is Mus musculus. As to the kind of experiment: Anticonvulsant activity in intraperitoneally dosed Albino Swiss CD1 mouse after 2 hrs by maximal electroshock test. Type of series: functional. Put shortly:
as §2

Series [17] relates to Mus musculus. As to the kind of experiment: Anticonvulsant activity in Albino Swiss CD1 mouse at 100 mg/kg, ip after 0.5 hrs by subcutaneous pentylenetetrazole test. Type of series: functional, organism-based. Also noted: dose 100 mg/kg. Put shortly:
as §3

Series [18] relates to Mus musculus. As to the kind of experiment: Anticonvulsant activity in intraperitoneally dosed Albino Swiss CD1 mouse by maximal electroshock test. Type of series: functional. The note with it: Albino Swiss CD1, ip. Put shortly:
as §2

The next series has as its system Liver microsome. As to the kind of experiment: Drug metabolism in human liver microsomes assessed as metabolite formation treated with 50 uM 2-(2,5-Dioxopyrrolidin-1-yl)-N-(2-fluorobenzyl)propanamide pre-incubated at 37 degC for 5 mins before addition of NADPH regeneration system measured after 120 mins by UPLC-MS/MS method. The series is classed as ADME. To be noted: 2 h. Put shortly: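 Pooled human liver microsomes from adult males and females were used at 1 mg/ml in 0.1 M Tris-HCl, pH 7.4. After the 5 min preincubation, the NADPH regeneration system was added and the reaction ran for 120 min. It was quenched with cold methanol and centrifuged, and the supernatant was analysed by UPLC-MS/MS with ESI on a tandem quadrupole.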
A general note: Liver microsomes are a subcellular fraction often used to study metabolism.

The structures appear in SMILES notation. Active and inactive are the calls of the source. The calls are words filed in the database; no cut-off is given here.

With `CCC(C(=O)NCc1cccc(F)c1)N1C(=O)CCC1=O` (racemic), the Activity result in the series on Mus musculus [1] and with Mus musculus [8] was “Non-toxic” throughout. Moreover, the Time with Mus musculus [2] and with Mus musculus [12] was 0.5 h throughout. For the same molecule, the Ratio in the series with Mus musculus [3] came to 3.05. This molecule also had a TD50 in series [4] of 327 mg/kg. Moreover, the ED50 in the series on Mus musculus [5] is 47.4 mg/kg. Further, the “Ratio TD50/ED50” value in the series on Mus musculus [6] came to 6.89. Also, the outcome in the series with Mus musculus [7], in the series on Mus musculus [9] and in the series on Mus musculus [11] was inactive. Also, the MED50 with Mus musculus [10] is 100 mg/kg. In the series on Mus musculus [13], the “Ratio ED50” value amounted to 2.96.
As for `CC(C(=O)NCc1ccccc1F)N1C(=O)CCC1=O` (racemic), the Activity result (with Mus musculus [1]; in the series with HEK293; in series [15]; in the series with Mus musculus [8]) was “Non-toxic” throughout. The Time with Mus musculus [2] and in the series on Mus musculus [12] was 0.5 h throughout. For the same molecule, the MED50 with Mus musculus [14] and in the series with Mus musculus [10] was 100 mg/kg each time. The outcome in the series on Mus musculus [7] and with Mus musculus [9] was inactive.
As to `CC1CC(=O)N(C(C)C(=O)NCc2ccc(C(F)(F)F)cc2)C1=O` (racemic), the Activity entry with Mus musculus [1] and with Mus musculus [8] was “Non-toxic” each time. This molecule also showed an MED50 in the series with Mus musculus [16] of 100 mg/kg. For the same molecule, the Time in the series with Mus musculus [2] and with Mus musculus [12] was 2 h throughout. For the same molecule, the result in the series on Mus musculus [17], in the series on Mus musculus [9] and in the series on Mus musculus [11] was inactive. Besides, in the series on Mus musculus [18], the 50% effective dose (ED50) was above 150 mg/kg.
As to `O=C(NCc1ccccc1F)C(CO)N1C(=O)CCC1=O` (stereo not drawn), the Drug metabolism entry in the series on Liver microsome is “metabolite_detected”.

What is called TD50 is the dose at which the toxic effect under study appears in half of the subjects. For orientation: ED50 means the midpoint of the dose-response relation. A lower ED50 goes with an effect at a small dose.
